Measured values collected from several papers.
Converted amounts (≈) assume the structure as drawn.

| Compound | target or system | assay | conditions | quantity | result |
| --- | --- | --- | --- | --- | --- |
| NCC(=O)Nc1ccccc1/N=c1\cc(-c2ccc3c(c2)OCO3)oc2ccccc12 | HCT-116 | cell growth or viability, CCK-8 | 1 µM | inhibition | 4.94% |
| O=C1OC[C@H]2OC(O)[C@H](O)[C@@H](O)[C@@H]2OC(=O)c2cc(O)c(O)c(O)c2-c2c(O)c(O)c3oc(=O)c4c(c(O)c(O)c5oc(=O)c2c3c54)-c2c1cc(O)c(O)c2O (mixture of isomers) | Streptococcus mutans | microbial growth, disc diffusion | 500 µg/disc | inhibition zone | 15 mm |
| COc1ccc(NC(=O)NCc2cn(Cc3ccc(C)cc3)nn2)cc1 | PC-9 | cell growth or viability, CCK-8 | 50 µM, 72 h | viability | 113% |
| NCCCCC(=O)Nc1ccccc1/N=c1\cc(-c2ccc3c(c2)OCO3)oc2ccccc12 | HCT-116 | cell growth or viability, CCK-8 | 1 µM | inhibition | 3.02% |
| O=c1oc2c(O)c(O)cc3c(=O)oc4c(O)c(O)cc1c4c23 | Streptococcus mutans | microbial growth, broth dilution | 24 h | MIC | 100 µg/mL (≈ 331 µM) |
| C=C[C@]1(C)C[C@@H](OC(=O)CS[C@@H]2C[C@H]3CC[C@@H](C2)N3C)[C@]2(C)[C@H](C)CC[C@]3(CCC(=O)[C@H]32)[C@@H](C)[C@@H]1O | Streptococcus pyogenes | microbial growth | clinical isolate | MIC90 | 0.0312 µg/mL (≈ 0.0604 µM) |
| Nc1nc2ccc(-c3c/c(=N\c4ccccc4NC(=O)CCN4CCOCC4)c4ccccc4o3)cc2o1 | HCT-116 | cell growth or viability, CCK-8 | 1 µM | inhibition | -4.11% |
| C[C@@H]1O[C@@H](OC[C@H]2O[C@@H](Oc3c(-c4ccc(O)c(O)c4)oc4cc(O)cc(O)c4c3=O)[C@H](O)[C@@H](O)[C@@H]2O)[C@H](O)[C@H](O)[C@H]1O | Streptococcus mutans | microbial killing, broth dilution |  | MBC | 400 µg/mL (≈ 655 µM) |
| NCCCC(=O)Nc1ccccc1/N=c1\cc(-c2ccc3c(c2)OCO3)oc2ccccc12 | HCT-116 | cell growth or viability, CCK-8 | 1 µM | inhibition | 6.97% |
| Cc1nc(Nc2ncc(C(=O)Nc3c(C)cccc3Cl)s2)cc(N2CC[C@H](O)C2)n1 | JVM13 | cell growth or viability, ATP luminescence | 10 µM, 72 h | inhibition | 32% |
| CN[C@H](CC(C)C)C(=O)N[C@H]1C(=O)N[C@@H](CC(N)=O)C(=O)N[C@H]2C(=O)N[C@H]3C(=O)N[C@H](C(=O)N[C@H](C(=O)O)c4cc(O)cc(O)c4-c4cc3ccc4O)[C@H](O)c3ccc(c(Cl)c3)Oc3cc2cc(c3O[C@@H]2O[C@H](CO)[C@@H](O)[C@H](O)[C@H]2O[C@H]2C[C@](C)(N)[C@H](O)[C@H](C)O2)Oc2ccc(cc2Cl)[C@H]1O | Streptococcus pyogenes | microbial growth | clinical isolate | MIC90 | 1 µg/mL (≈ 0.69 µM) |
| C[C@@H]1[C@H](O)[C@@H](C)/C=C/C=C/C=C/C=C/C=C/C=C/C=C/[C@H](O[C@@H]2O[C@H](C)[C@@H](O)[C@H](N)[C@@H]2O)C[C@@H]2O[C@](O)(C[C@@H](O)C[C@@H](O)[C@H](O)CC[C@@H](O)C[C@@H](O)CC(=O)O[C@H]1C)C[C@H](O)[C@H]2C(=O)O | Leishmania infantum | parasite growth, MTT | promastigote | EC50 | 1500 nM |
| COc1ccc2/c(=N/c3ccccc3NC(=O)CN)cc(-c3ccc4c(c3)OCCO4)oc2c1 | HCT-116 | cell growth or viability, CCK-8 | 1 µM | inhibition | 11.4% |
| O=C(O[C@@H]1O[C@@H]2COC(=O)c3cc(O)c(O)c(O)c3-c3c(cc(O)c(O)c3O)C(=O)O[C@H]([C@H]1O)[C@@H]2O)c1cc(O)c(O)c(O)c1 | Streptococcus mutans | microbial growth, broth dilution | 24 h | MIC | 200 µg/mL (≈ 315 µM) |
| c1ccc(Oc2ccc(Nc3c4c(nc5ccccc35)CCC4)cc2)cc1 | Leishmania infantum | parasite growth, MTT | promastigote | IC50 | 530 nM |
| Oc1cc(O)c2c(c1)O[C@H](c1cc(O)c(O)c(O)c1)[C@@H](O)C2 | Streptococcus mutans | microbial growth, broth dilution | 24 h | MIC | 100 µg/mL (≈ 327 µM) |
| COCCC(=O)Nc1ccccc1/N=c1\cc(-c2ccc3c(c2)OCO3)oc2ccccc12 | HCT-116 | cell growth or viability, CCK-8 | 1 µM | inhibition | 7.96% |
| CCOc1ccc(Nc2c3c(nc4ccccc24)CCC3)cc1 | Leishmania infantum | parasite growth, MTT | promastigote | IC50 | 640 nM |
